In ChEMBL document CHEMBL3227959, “2'-O-Acyl-6-thioinosine cyclic 3',5'-phosphates as prodrugs of thioinosinic acid” (J Med Chem, 1979):
The source made the active and inactive calls. The calls are words filed in the database; no cut-off is given here.

Columns and labels:
[1] = test system: S49; assay: Cytotoxicity against HGPRTase-deficient mouse S49 cells assessed as growth inhibition after 72 hrs by trypan blue exclusion assay; assay type: functional, cell-based; settings: S49, 72 h
Summary of the method: (§1)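 S49 mouse T-lymphoma cells, pre-grown 24 h to keep growth exponential and asynchronous, were plated at 10^5 cells/mL in complete Dulbecco's modified Eagle medium. Agents were added in 30 mM NaHCO3. After 72 h at 37 °C, cells were counted by Coulter counter. Initial density was subtracted and growth expressed as a fraction of drug-free wells. EC50 was read from the percent-inhibition versus concentration plot, reported as mean ± SE. Trypan blue was used to check cytolysis.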

[2] = test system: S49; assay: Cytotoxicity against wild type mouse S49 cells assessed as growth inhibition after 72 hrs by trypan blue exclusion assay; assay type: functional, cell-based; settings: S49, 72 h; summary of the method: as §1
[3] = test system: S49; assay: Cytotoxicity against HGPRTase- and protein kinase-deficient mouse S49 cells assessed as growth inhibition; assay type: functional, cell-based; summary of the method: as §1
[4] = test system: S49; assay: Cytotoxicity against wild type mouse S49 cells assessed as growth inhibition at 200 uM after 72 hrs by trypan blue exclusion assay; assay type: functional; settings: S49, 72 h, read-out: GI; summary of the method: as §1
[5] = test system: S49; assay: Cytotoxicity against HGPRTase- and protein kinase-deficient mouse S49 cells assessed as growth inhibition at 1 mM; assay type: functional, cell-based; summary of the method: as §1
[6] = Drug degradation in Eagle's medium containing 10 % heat-inactivated horse serum assessed as parent compound after 3 days by reverse-phase liquid chromatography; assay type: physicochemical; settings: read-out: Stability
Summary of the method: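 Agent at 0.5 mM was incubated without cells for 3 days at 37 °C in Dulbecco's modified Eagle medium with 10% heat-inactivated horse serum. Aliquots were diluted 5:1 with methanol, filtered (0.45 μm), and analysed by reverse-phase C18 LC.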

[7] = test system: S49; assay: Cytotoxicity against HGPRTase-, protein kinase- and phosphodiesterase-deficient mouse S49 cells assessed as growth inhibition; assay type: functional, cell-based; summary of the method: as §1
[8] = test system: S49; assay: Cytotoxicity against HGPRTase-deficient mouse S49 cells assessed as growth inhibition in presence of theophylline
[9] = test system: S49; assay: Cytotoxicity against HGPRTase-deficient mouse S49 cells assessed as growth inhibition in presence of 4-(3-butoxy-4-methoxybenzyl)-2-imidazolone
[10] = test system: S49; assay: Cytotoxicity against HGPRTase-deficient mouse S49 cells assessed as growth inhibition at 500 uM after 20 to 49 hrs by time-course study in presence of theophylline; assay type: functional, cell-based
Summary of the method: (§2)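 Growth of HGPRTase-deficient S49 cells was followed over time with 0.5 mM agent, compared with drug-free cultures. The cAMP comparator was given with 0.2 mM theophylline.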

[11] = test system: S49; assay: Cytotoxicity against HGPRTase-deficient mouse S49 cells assessed as growth inhibition at 500 uM after 20 to 49 hrs by time-course study; assay type: functional, cell-based; summary of the method: as §2
[12] = test system: S49; assay: Cytotoxicity against HGPRTase-deficient mouse S49 cells assessed as growth inhibition at 1000 uM after 72 hrs by trypan blue exclusion assay; assay type: functional, cell-based; summary of the method: as §1
[13] = test system: S49; assay: Cytotoxicity against wild type mouse S49 cells assessed as growth inhibition after 24 hrs by time-course study; assay type: functional, cell-based
[14] = test system: S49; assay: Cytotoxicity against HGPRTase-deficient mouse S49 cells assessed as growth inhibition at 100 uM after 72 hrs by trypan blue exclusion assay; assay type: functional, cell-based; summary of the method: as §1

Compound | EC50 [1] [µM] | EC50 [2] [µM] | other results
CC(C)(C)C(=O)O[C@@H]1[C@@H]2OP(=O)(O)OC[C@H]2O[C@H]1n1cnc2c(=S)[nH]cnc21 | 237 | 33 | 
CCCC(=O)O[C@@H]1[C@@H]2OP(=O)(O)OC[C@H]2O[C@H]1n1cnc2c(=S)[nH]cnc21 | 426 | 137 | EC50 [3]: 250 µM
CCCCCC(=O)O[C@@H]1[C@@H]2OP(=O)(O)OC[C@H]2O[C@H]1n1cnc2c(=S)[nH]cnc21 | 210 | 10 | 
CCCCCC(=O)O [HEXANOATE] | > 1000 |  | 
O=P1(O)OC[C@H]2O[C@@H](n3cnc4c(=S)[nH]cnc43)[C@H](O)[C@@H]2O1 | > 1000 | 200 | inhibition of growth at 200 µM [4]: 40%
CCCC(=O)O[C@@H]1[C@@H]2OP(=O)(O)OC[C@H]2O[C@H]1n1cnc2c(N)ncnc21 |  |  | growth inhibition (GI) [5]: inactive
OC[C@H]1O[C@@H](n2cnc3c(S)ncnc32)[C@H](O)[C@@H]1O [THIOINOSINE] | 400 | 0.25 | 
CCCCCCCCCCCCCCCC(=O)O[C@@H]1[C@@H]2OP(=O)(O)OC[C@H]2O[C@H]1n1cnc2c(=S)[nH]cnc21 | 65 | 6 | remaining at 72 h [6]: 20%; growth inhibition (GI) [7]: Active; growth inhibition (GI) [8]: Active; growth inhibition (GI) [9]: Active
CCCCCCCCCCCCCCCC(=O)O [PALMITIC ACID] | 500 |  | 
CC(=O)O[C@@H]1[C@@H]2OP(=O)(O)OC[C@H]2O[C@H]1n1cnc2c(=S)[nH]cnc21 | 655 | 210 | 
CCCC(=O)Nc1ncnc2c1ncn2[C@@H]1O[C@@H]2COP(=O)(O)O[C@H]2[C@H]1OC(=O)CCC |  |  | growth inhibition (GI) [10]: Active; growth inhibition (GI) [11]: Active
CCCCCCCCCCCC(=O)O[C@@H]1[C@@H]2OP(=O)(O)OC[C@H]2O[C@H]1n1cnc2c(=S)[nH]cnc21 | 109 | 10 | 
CC(C)C(=O)O[C@@H]1[C@@H]2OP(=O)(O)OC[C@H]2O[C@H]1n1cnc2c(=S)[nH]cnc21 | 479 | 23 | 
CC(C)C(=O)O |  |  | growth inhibition (GI) [12]: inactive
Sc1ncnc2nc[nH]c12 [MERCAPTOPURINE ANHYDROUS] | > 1000 | 8 | growth inhibition (GI) [13]: Active
CCCCCCCCCCCCCCCCCCCCCC(=O)O[C@@H]1[C@@H]2OP(=O)(O)OC[C@H]2O[C@H]1n1cnc2c(=S)[nH]cnc21 | 120 |  | 
CCCCCCCCCCCC(=O)O |  |  | growth inhibition (GI) [14]: inactive
